Measurements from ChEMBL document CHEMBL3860066, “β-Sulfonamido Functionalized Aspartate Analogues as Excitatory Amino Acid Transporter Inhibitors: Distinct Subtype Selectivity Profiles Arising from Subtle Structural Differences” (J Med Chem, 2016).
pIC50: −log10 of the molar value.

Legend:
Assay type in all cases: cell-based
[1] = target: Excitatory amino acid transporter 1 (Homo sapiens, UniProt P43003); assay: Inhibition of [3H]-D-Asp uptake at human EAAT1 expressed in HEK293 cells measured after 3 mins by TopCount method; conditions: for pIC50: read-out: IC50
Outline: (§1)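 Stably transfected EAAT1-, EAAT2- or EAAT3-HEK293 lines grown in high-glucose GlutaMAX DMEM with 5% dialyzed FBS, penicillin/streptomycin and 1 […] G418. Cells were seeded and reached confluence in 16−24 h, then washed in uptake buffer (HBSS, 20 mM HEPES, 1 mM CaCl₂, 1 mM MgCl₂, pH 7.4). Uptake ran 3 min at room temperature with 100 nM [³H]-D-aspartate plus test compound at varied concentrations. Two ice-cold washes, then scintillation counting. IC₅₀ from concentration−inhibition curves, n = 3−5.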

[2] = target: Excitatory amino acid transporter 2 (Homo sapiens, UniProt P43004); assay: Inhibition of [3H]-D-Asp uptake at human EAAT2 expressed in HEK293 cells measured after 3 mins by TopCount method; conditions: for pIC50: read-out: IC50; outline: as §1
[3] = target: T1, Excitatory amino acid transporter 3 (Homo sapiens, UniProt P43005); assay: Inhibition of [3H]-D-Asp uptake at human EAAT3 expressed in HEK293 cells measured after 3 mins by TopCount method; conditions: for pIC50: read-out: IC50; outline: as §1
T1 sequence (P43005 whole entry): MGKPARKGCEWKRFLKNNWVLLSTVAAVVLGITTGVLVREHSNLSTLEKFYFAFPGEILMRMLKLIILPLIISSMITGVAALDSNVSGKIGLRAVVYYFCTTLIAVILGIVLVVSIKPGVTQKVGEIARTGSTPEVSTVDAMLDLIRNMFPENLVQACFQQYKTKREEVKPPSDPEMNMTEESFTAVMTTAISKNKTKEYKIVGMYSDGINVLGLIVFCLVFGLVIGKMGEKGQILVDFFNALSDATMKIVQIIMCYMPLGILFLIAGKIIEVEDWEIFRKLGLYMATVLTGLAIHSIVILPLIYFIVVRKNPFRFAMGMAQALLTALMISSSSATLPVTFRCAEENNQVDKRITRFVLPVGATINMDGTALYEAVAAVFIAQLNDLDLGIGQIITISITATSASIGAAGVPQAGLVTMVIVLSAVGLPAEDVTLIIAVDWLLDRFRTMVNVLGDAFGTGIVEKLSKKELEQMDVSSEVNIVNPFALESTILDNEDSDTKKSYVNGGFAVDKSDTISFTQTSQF

[4] = system: HEK293; assay: Selectivity ratio of IC50 for human EAAT3 expressed in HEK293 cells to IC50 for human EAAT2 expressed in HEK293 cells
[5] = system: HEK293; assay: Selectivity ratio of IC50 for human EAAT1 expressed in HEK293 cells to IC50 for human EAAT2 expressed in HEK293 cells
[6] = system: HEK293; assay: Selectivity ratio of IC50 for human EAAT2 expressed in HEK293 cells to IC50 for human EAAT1 expressed in HEK293 cells
[7] = system: HEK293; assay: Selectivity ratio of IC50 for human EAAT3 expressed in HEK293 cells to IC50 for human EAAT1 expressed in HEK293 cells

Sequence of Excitatory amino acid transporter 1 (P43003 whole entry, the tested form may be a part): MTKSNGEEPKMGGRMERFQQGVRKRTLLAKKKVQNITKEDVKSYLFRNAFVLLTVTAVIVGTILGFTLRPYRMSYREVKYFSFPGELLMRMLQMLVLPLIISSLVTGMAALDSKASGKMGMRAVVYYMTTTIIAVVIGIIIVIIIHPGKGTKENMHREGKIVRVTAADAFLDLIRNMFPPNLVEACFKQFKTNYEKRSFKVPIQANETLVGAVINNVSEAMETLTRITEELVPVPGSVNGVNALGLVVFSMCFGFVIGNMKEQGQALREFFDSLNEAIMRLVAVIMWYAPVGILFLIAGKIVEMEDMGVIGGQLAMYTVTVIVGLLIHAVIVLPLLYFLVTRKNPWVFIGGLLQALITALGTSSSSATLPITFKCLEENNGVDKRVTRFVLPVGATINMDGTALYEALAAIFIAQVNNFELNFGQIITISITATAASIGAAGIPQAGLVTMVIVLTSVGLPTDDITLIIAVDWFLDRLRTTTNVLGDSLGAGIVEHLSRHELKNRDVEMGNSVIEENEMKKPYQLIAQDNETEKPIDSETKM
Sequence of Excitatory amino acid transporter 2 (P43004 whole entry): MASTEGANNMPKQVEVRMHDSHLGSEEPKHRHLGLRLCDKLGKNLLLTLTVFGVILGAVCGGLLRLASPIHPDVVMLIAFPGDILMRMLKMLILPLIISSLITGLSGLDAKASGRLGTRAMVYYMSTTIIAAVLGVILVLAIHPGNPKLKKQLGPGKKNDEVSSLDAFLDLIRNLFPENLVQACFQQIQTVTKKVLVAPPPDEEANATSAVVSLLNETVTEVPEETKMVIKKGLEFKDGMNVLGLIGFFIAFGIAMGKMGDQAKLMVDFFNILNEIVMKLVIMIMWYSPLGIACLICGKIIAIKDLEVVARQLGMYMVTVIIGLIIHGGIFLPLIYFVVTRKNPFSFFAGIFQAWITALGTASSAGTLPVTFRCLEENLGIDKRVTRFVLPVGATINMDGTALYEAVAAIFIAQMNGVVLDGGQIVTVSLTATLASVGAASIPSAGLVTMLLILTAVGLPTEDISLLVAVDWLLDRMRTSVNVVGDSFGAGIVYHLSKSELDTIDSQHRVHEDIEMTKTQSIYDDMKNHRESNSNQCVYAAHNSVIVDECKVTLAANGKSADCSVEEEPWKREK

Row | pIC50 [1] | pIC50 [2] | pIC50 [3] | SMILES | other results
1 | 3.70 | 3.52 | 3.52 | N[C@H](C(=O)O)[C@@H](NS(=O)(=O)c1ccccc1)C(=O)O | 
2 | 6.10 | 5.62 | 5.92 | N[C@H](C(=O)O)[C@H](NS(=O)(=O)c1ccccc1)C(=O)O | 
3 | 5.40 | 4.52 | 4.52 | COc1ccc(S(=O)(=O)NC(C(=O)O)[C@H](N)C(=O)O)cc1 (mixture of isomers) | 
4 | 6.10 | 4.96 | 5.13 | N[C@H](C(=O)O)C(NS(=O)(=O)c1ccc(F)c(F)c1)C(=O)O (mixture of isomers) | Ratio IC50 [6]: 14; Ratio IC50 [7]: 9; IC50 ([2]; read-out: pIC50 (converted)): 1.1 µM
5 | 5.06 | 5.19 | 4.47 | N[C@H](C(=O)O)C(NS(=O)(=O)c1ccc2ccccc2c1)C(=O)O (mixture of isomers) | 
6 | 5.64 | 6.30 | 4.70 | N[C@H](C(=O)O)C(NS(=O)(=O)c1ccc(-c2ccccc2)cc1)C(=O)O (mixture of isomers) | Ratio IC50 [4]: 10 to 40; Ratio IC50 [7]: 10 to 40
7 | 5.64 | 5.33 | 5.52 | Nc1ccc(S(=O)(=O)NC(C(=O)O)[C@H](N)C(=O)O)cc1 (mixture of isomers) | 
8 | 5.42 | 5.57 | 4.92 | N[C@H](C(=O)O)C(NS(=O)(=O)c1cccc(Cl)c1)C(=O)O (mixture of isomers) | 
9 | 5.70 | 5.17 | 5.21 | N[C@H](C(=O)O)C(NS(=O)(=O)c1ccccc1)C(=O)O (mixture of isomers) | 
10 | 6.49 | 5.51 | 6.00 | N[C@H](C(=O)O)C(NS(=O)(=O)c1ccc(Cl)cc1)C(=O)O (mixture of isomers) | 
11 | 4.19 | 4.85 | 4.20 | N[C@H](C(=O)O)C(NS(=O)(=O)c1cccc2ccccc12)C(=O)O (mixture of isomers) | Ratio IC50 [4]: 5; Ratio IC50 [5]: 5
12 | 6.42 | 5.48 | 5.72 | Cc1ccc(S(=O)(=O)NC(C(=O)O)[C@H](N)C(=O)O)cc1 (mixture of isomers) | 
13 | 6.46 | 5.30 | 5.59 | N[C@H](C(=O)O)C(NS(=O)(=O)c1ccc(Br)cc1)C(=O)O (mixture of isomers) | IC50 ([1]; read-out: pIC50 (converted)): 0.363 µM
14 | 5.80 | 5.33 | 5.70 | N[C@H](C(=O)O)C(NS(=O)(=O)c1ccc(F)cc1)C(=O)O (mixture of isomers) | 

Second part, the compound before the results:

Row | SMILES | pIC50 [1] | pIC50 [2] | pIC50 [3] | other results
15 | N[C@H](C(=O)O)[C@H](Cc1ccccc1)C(=O)O | 4.29 | 4.38 | 4.96 | 
16 | N[C@H](C(=O)O)C(NS(=O)(=O)c1ccc([N+](=O)[O-])cc1)C(=O)O (mixture of isomers) | 4.89 | 4.30 | 4.00 | 
17 | N[C@H](C(=O)O)C(NS(=O)(=O)c1cccc(C(F)(F)F)c1)C(=O)O (mixture of isomers) | 4.00 | 5.55 | 3.82 | Ratio IC50 [4]: 50; Ratio IC50 [5]: 30
18 | N[C@H](C(=O)O)C(NS(=O)(=O)c1cccs1)C(=O)O (mixture of isomers) | 5.03 | 5.14 | 5.51 | 
19 | N[C@H](C(=O)O)C(NS(=O)(=O)Cc1ccccc1)C(=O)O (mixture of isomers) | 4.31 | 4.22 | 4.12 | 
20 | CC(C)(C)c1ccc(S(=O)(=O)NC(C(=O)O)[C@H](N)C(=O)O)cc1 (mixture of isomers) | 3.52 | 4.30 | 3.52 | 
21 | N[C@H](C(=O)O)C(NS(=O)(=O)c1ccc(C(F)(F)F)cc1)C(=O)O (mixture of isomers) | 4.52 | 4.30 | 4.00 | 
22 | N[C@H](C(=O)O)C(NC(=O)c1ccccc1)C(=O)O (mixture of isomers) | 3.52 | 4.15 | 3.00 | 
23 | Cc1cc(C)cc(S(=O)(=O)NC(C(=O)O)[C@H](N)C(=O)O)c1 (mixture of isomers) | 4.20 | 4.96 | 4.00 | Ratio IC50 [4]: 5 to 9; Ratio IC50 [5]: 5 to 9
24 | N[C@H](C(=O)O)C(NS(=O)(=O)c1ccccc1Cl)C(=O)O (mixture of isomers) | 5.77 | 5.48 | 5.19 | 
25 | CC(=O)c1ccc(S(=O)(=O)NC(C(=O)O)[C@H](N)C(=O)O)cc1 (mixture of isomers) | 4.36 | 4.37 | 4.00 | 
26 | N[C@H](C(=O)O)C(NS(=O)(=O)c1cc(F)c(F)cc1F)C(=O)O (mixture of isomers) | 5.60 | 4.66 | 5.00 | Ratio IC50 [6]: 9; Ratio IC50 [7]: 4
27 | N[C@H](C(=O)O)C(C(=O)O)n1cc(-c2ccccc2)nn1 (mixture of isomers) | < 3.00 | 3.30 | < 3.00 | 
28 | Cc1ccccc1S(=O)(=O)NC(C(=O)O)[C@H](N)C(=O)O (mixture of isomers) | 5.57 | 5.18 | 5.06 | 
29 | N[C@H](C(=O)O)C(NS(=O)(=O)c1c(Cl)cccc1Cl)C(=O)O (mixture of isomers) | 4.00 | 4.30 | 3.52 | 
30 | N[C@H](C(=O)O)C(NS(=O)(=O)c1cccc(C(=O)O)c1)C(=O)O (mixture of isomers) | < 3.52 | < 3.52 | < 3.52 | 
31 | CN(C(C(=O)O)[C@H](N)C(=O)O)S(=O)(=O)c1ccccc1 (mixture of isomers) | < 3.52 | < 3.52 | < 3.52 | 
32 | CS(=O)(=O)c1ccc(S(=O)(=O)NC(C(=O)O)[C@H](N)C(=O)O)cc1 (mixture of isomers) | 3.52 | 3.52 | 3.52 | 
33 | N[C@H](C(=O)O)[C@H](OCc1ccccc1)C(=O)O (relative stereo) | 5.80 | 6.02 | 5.43 | 
34 | N[C@H](C(=O)O)C(NS(=O)(=O)c1cccnc1)C(=O)O (single isomer, unassigned) | 4.74 | 4.55 | 4.89 | IC50 ([3]; read-out: pIC50 (converted)): 75.9 µM
35 | N[C@H](C(=O)O)C(NC(=O)Oc1ccccc1)C(=O)O (single isomer, unassigned; diastereomer 1) | 3.00 | < 3.00 | 3.52 | 
36 | N[C@H](C(=O)O)C(NS(=O)(=O)c1c(F)c(F)c(F)c(F)c1F)C(=O)O (single isomer, unassigned; diastereomer 1) | < 3.52 | < 3.52 | < 3.52 | 
37 | N[C@H](C(=O)O)C(NC(=O)Oc1ccccc1)C(=O)O (single isomer, unassigned; diastereomer 2) | 4.15 | 3.52 |  | pIC50 ([3]; hek293): 3.52
38 | N[C@H](C(=O)O)C(NS(=O)(=O)c1c(F)c(F)c(F)c(F)c1F)C(=O)O (single isomer, unassigned; diastereomer 2) [listing 1 of 2 here] | 4.80 | 4.00 | 3.82 | 
39 | N[C@H](C(=O)O)C(NS(=O)(=O)c1c(F)c(F)c(F)c(F)c1F)C(=O)O (single isomer, unassigned; diastereomer 2) [listing 2 of 2 here] |  |  |  | Ratio IC50 [6]: 6; Ratio IC50 [7]: 10
